Compound activity (PubChem)
This is a sample that favours compounds with a hit; in the whole collection about 2.3% have one here.
Rpn11 inh: Rpn11 (human) deubiquitinase inhibition; O00487; 360,000 compounds, 0.59% hits; human 26S proteasome, Ub4-pepOG fluorescence polarization; 20S core pre-blocked with epoxomicin; inhibition, % at 20 µM;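 active = inhibition at 20 µM, scaled to each plate's controls, above about 33%, limit read from the data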
Myeloid diff 2: myeloid differentiation induction. 360,000 compounds, 1% hits. ER-HoxA9 myeloid progenitors, lysozyme-GFP differentiation, flow cytometry. calls only at 10 µM;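 active = normalized GFP-positive differentiation at or above the plate's own cutoff, the solvent-only control mean plus 3 SD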;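 note: cells exposed to compound for four days before flow analysis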
HNF4A DNA FP: change in binding of human HNF4 alpha to DNA; 360,000 compounds, 0.3% hits; activity change, % at 10 µM; HNF4a-FITC DNA binding, fluorescence polarization, 1 h; AID 1224865; P41235; in the data active = activity change above about 30%, passing the limit was not always enough
CSN deneddyl inh: blocks human CSN-mediated cullin deneddylation. Q92905. Purified CSN, SCF-Nedd8-OG deneddylation, fluorescence polarization. inhibition, % at 12.5 µM. 360,000 compounds, 0.38% hits. AID 651999;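 active = pattern-corrected inhibition above about 35%, with an unprinted fluorescence ratio check between 0.5 and 1.5, limit read from the data, passing the limit was not always enough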;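 note: 0% = enzyme with substrate and 100% = substrate without enzyme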
Target sequence (Q92905 whole entry, looked up, one chain of several): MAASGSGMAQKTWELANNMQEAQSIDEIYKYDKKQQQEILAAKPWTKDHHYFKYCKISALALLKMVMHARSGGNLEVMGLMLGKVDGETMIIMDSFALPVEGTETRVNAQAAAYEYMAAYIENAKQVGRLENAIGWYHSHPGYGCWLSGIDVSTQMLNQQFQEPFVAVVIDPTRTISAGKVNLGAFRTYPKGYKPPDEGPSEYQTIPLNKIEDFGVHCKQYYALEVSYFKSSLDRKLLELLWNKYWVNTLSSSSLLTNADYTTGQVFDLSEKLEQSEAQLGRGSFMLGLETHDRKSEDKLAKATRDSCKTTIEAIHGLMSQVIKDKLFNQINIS
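Assay system: purified human Csn5 enzyme expressed in HEK293T cells; Input: 0.24 nM Csn5 enzyme, final concentration; Reagent: 10 nM SCFSkp2-Nedd8OG; Compound dosing: 12.5 µM single point; Times: reaction 90 min, room temperature; Technique: fluorescence polarization readout.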
TPT1 inhibitor: blocks Candida albicans tRNA 2'-phosphotransferase; recombinant caTPT1, FP RNA substrate dephosphorylation; inhibition, % at 5 µM; 300,000 compounds, 0.81% hits; AID 1962;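 active = inhibition above the mean of all tested compounds plus 3 SD, set per screening campaign, cut at about 24% in these data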;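 note: plate controls were DMSO alone for no effect and ferristatin control at 100 nM for full effect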
caTPT1 confirm: confirmation of Candida albicans TPT1 inhibitors; shares compounds with TPT1 inhibitor; recombinant caTPT1, fluorescence polarization, RNase T1 coupled; inhibition, % at 5 µM; 2,400 compounds, 74% hits;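 active = inhibition above the primary screen limit, the mean inhibition of all tested compounds plus 3 SD, cut at about 25% in these data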
RNase T1 inh: RNase T1 inhibition in TPT1 counter-screen; shares compounds with TPT1 inhibitor; RNase T1 cleavage, fluorescence polarization, 1536-well; inhibition, % at 5 µM; 2,400 compounds, 83% hits;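 active = inhibition above the solvent-only control well mean plus 3 SD, limit set per screening run, cut at about 23% in these data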;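 note: plate controls were DMSO wells with enzyme for no effect and wells without RNase T1 for full effect; inhibitors block cleavage so intact labeled substrate keeps polarization high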
Target sequence (P00651 whole entry, looked up): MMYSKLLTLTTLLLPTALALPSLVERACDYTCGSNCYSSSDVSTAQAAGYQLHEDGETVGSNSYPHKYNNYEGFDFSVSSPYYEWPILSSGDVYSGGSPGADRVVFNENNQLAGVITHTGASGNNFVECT
The depositor's hits bear a star; i = inactive; ? = inconclusive; nt = not tested or not shown; + = active, no number.

SMILES	Rpn11 inh	Myeloid diff 2	HNF4A DNA FP	CSN deneddyl inh	TPT1 inhibitor	caTPT1 confirm	RNase T1 inh
O=C(NC1CCCCC1)C(C1CC1)n1c(=O)c(-c2cc3ccccc3[nH]2)nc2ccccc21 (stereo unspecified)	nt	i	2	-2	nt	nt	nt
CC(=O)Nc1sc2c(c1-c1nc3ccccc3s1)CCN(C(C)C)C2	nt	?	-6	-75	43*	47*	53*
CN1CCc2c(sc(NC(=O)c3ccc(S(=O)(=O)N4CCOCC4)cc3)c2C(N)=O)C1	75*	i	48*	17	90*	101*	111*
O=C(O)c1ccccc1NC(=O)C(Cc1ccccc1)N1C(=O)c2ccccc2C1=O (stereo unspecified)	0	i	-1	-5	1	nt	nt
COc1ccnc(CS(=O)c2nc3cc(OC(F)F)ccc3[nH]2)c1OC (stereo unspecified)	nt	nt	nt	nt	0	nt	nt
O=C(CN1C(=O)c2ccccc2S1(=O)=O)Nc1ccccc1	-3	i	-2	-1	0	nt	nt
CCCCNc1cc(NC(C)=O)cc2cc(OC)c(OC)cc12	nt	i	16	19	70*	61*	73*
COc1ccc(-n2nnnc2SCC(=O)c2cc3ccccc3o2)cc1	20	i	3	4	32*	26*	35*
Cc1ccc([C@@H]2CC(=O)[C@@H]3CN(S(=O)(=O)c4ccccc4C)[C@H](c4ccc(Cl)cc4)C[C@@H]3N2S(=O)(=O)c2ccc(C)cc2)cc1	-4	?	3	-5	nt	nt	nt
Cc1ccc(S(=O)(=O)Nc2cccnc2Oc2ccc(Cl)cc2)cc1	2	i	-4	0	3	nt	nt
Cc1noc(/C=C/N(C)C)c1S(=O)(=O)N1CCCC(C(=O)Nc2ccc(F)cc2F)C1 (stereo unspecified)	-2	i	1	-1	11	nt	nt
O=[N+]([O-])c1ccc(N/N=C/c2ccccc2O)cc1	22	i	23	11	50*	69*	81*
N#Cc1c(-c2ccccc2)nc(SCc2ccc(Cl)cc2)[nH]c1=O	0	i	0	-4	-1	nt	nt
Cc1cc(C)cc(Nc2ccc(C(=O)O)cc2N)c1	1	i	4	-2	29*	7	10
CC(=O)N1CCN(CC(=O)Nc2ccc(C)c(S(=O)(=O)N(C)C)c2)CC1	8	i	-1	-10	-1	nt	nt
CCOC(=O)C1=C(C)OC(N)=C(C#N)C1c1ccc(C)o1 (stereo unspecified)	-9	i	-2	4	1	nt	nt
CCOCC(=O)Nc1ccc([N+](=O)[O-])cc1OC	1	i	-4	-2	36*	3	6
C/C(=N\Nc1ccc([N+](=O)[O-])cc1)c1ccc(N)cc1	29	i	20	2	37*	34*	46*
COc1ccc(N(CC(=O)N2CCc3ccccc32)S(=O)(=O)c2c(C)nn(C)c2C)cc1	4	i	-2	-2	-5	nt	nt
N=C1/C(=C\c2coc3ccc(O)cc3c2=O)C(=O)N=C2SC=CN12	nt	i	30	69	65*	67*	76*
Cc1nn(CC(=O)c2ccc(Br)s2)c(C)c1[N+](=O)[O-]	38	i	18	2	33*	49*	63*
O=S1(=O)N[C@@H](Cc2ccccc2)COc2cc(N3CC[C@H](O)C3)ccc21	nt	i	-2	0	nt	nt	nt
COCCCNC(=O)C[C@@H]1C[C@@]2(C(=O)OC)CCCCC=C2N(Cc2ccco2)C1=O	nt	i	1	0	nt	nt	nt
Cc1[nH]c2ccccc2c1C(=O)C(=O)N(C)C1CCCCC1	-11	i	5	-2	-1	nt	nt
C/C(=N\Nc1ccc([N+](=O)[O-])cc1)c1ccc(N2CCOCC2)cc1	22	i	11	2	31*	46*	53*
SMILES	Rpn11 inh	Myeloid diff 2	HNF4A DNA FP	CSN deneddyl inh	TPT1 inhibitor	caTPT1 confirm	RNase T1 inh
CC1CC1c1ccc(/C=C(\C#N)C(=O)Nc2cccc(Cl)c2Cl)o1 (stereo unspecified)	3	i	1	-3	2	nt	nt
O=C(NCCC1=CCCCC1)C1CCC(CNc2c(N3CCCCC3)c(=O)c2=O)CC1 (stereo unspecified)	-2	i	0	-2	-2	nt	nt
N#CC1=C(N)Oc2cc(N)ccc2C1c1ccc(F)cc1F (stereo unspecified)	nt	+	37	58	42*	33*	44*
CC(C)(C)C(=O)Nc1sc2c(c1C#N)CCN(Cc1ccccc1)C2	-47	i	-11	-10	39*	62*	67*
CC(=O)N1CCN(S(=O)(=O)c2cccc(C(=O)NCCC3=CCCCC3)c2)CC1	-1	i	0	2	-2	nt	nt
Cc1ccc(N2C(=O)CC2(C#N)c2ccc(OCc3ccccc3)cc2)cc1 (stereo unspecified)	5	i	1	1	-2	nt	nt
